According to ChEMBL document CHEMBL3352570, “ST7612AA1, a thioacetate-ω(γ-lactam carboxamide) derivative selected from a novel generation of oral HDAC inhibitors” (J Med Chem, 2014):

Key:
[1] = Half life in human hepatocytes at 5 uM by LCMS/MS analysis; type: ADME, cell-based, Hepatocyte
Procedure, shortened: (§1)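 Incubation in human hepatocytes. […] Values are means of at least three experiments.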

[2] = Intrinsic clearance in human hepatocytes assessed per million cells at 5 uM by LCMS/MS analysis; type: ADME, cell-based, Hepatocyte; details: read-out: CLH; procedure, shortened: as §1
Mus musculus [3] = assay: Toxicity in human A2780 cells xenografted athymic nude mouse assessed as body weight loss at 100 mg/kg, po qd for 5 days a week for 2 weeks; type: organism-based; design: dose 100 mg/kg, route oral; details: in vivo
Procedure, shortened: (§2)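 Nude mice (female, athymic, 5–6 weeks) carried sc right-flank xenografts of 5 × 10⁶ cells per 100 μL. Oral treatment once daily started 3 days after inoculation.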

[4] = Stability of the compound in aqueous solution at pH 7.4 after 24 hrs; type: physicochemical; details: buffer, pH 7.4, 24 h
Procedure, shortened: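 Stability in aqueous solution at pH 7.4 over 24 h.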

[5] = Stability of the compound in aqueous solution at pH 1.2 after 3 hrs; details: buffer, pH 1.2, 3 h
NCI-H460 = assay: Cytotoxicity against human NCI-H460 cells after 24 hrs by SRB assay; type: functional, cell-based; details: NCI-H460, 24 h
Procedure, shortened: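 NCI-H460 cells were grown in RPMI-1640 with L-glutamine, 10% heat-inactivated FCS and 50 μg/mL gentamicin. Cells were seeded at about 10% confluence and allowed to recover for 24 h. They were exposed to varying concentrations for 24 h, washed, then cultured a further 48 h. Surviving cells were measured by SRB. IC50 is the 50% reduction in cell number versus vehicle, from dose–response curve fitting; means of at least three experiments.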

[6] = Cytotoxicity against human HCT116 cells after 24 hrs by SRB assay; type: functional, cell-based; details: HCT-116, 24 h
Procedure, shortened: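 HCT116 cells were cultured in McCoy's 5A with L-glutamine, 10% heat-inactivated FCS and 50 μg/mL gentamicin. After seeding at about 10% confluence and a 24 h recovery, they received drug for 24 h. Drug was washed out and cells were incubated 48 h more before SRB staining. IC50 is the 50% cell-number reduction versus vehicle, from fitted dose–response curves; means of at least two experiments.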

Histone deacetylase [7] = assay: Inhibition of HDAC-mediated tubulin deacetylation in human NCI-H460 cells after 3 hrs by Western blot analysis; type: cell-based
Procedure, shortened: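 Cells (NCI-H460) were treated for 3 h with graded concentrations. The cytoplasmic fraction was collected after HNB/1% NP-40 lysis and centrifugation of nuclei at 2000g. This fraction was resolved by SDS-PAGE and probed for acetylated α-tubulin against α-tubulin and β-actin. Bands were detected by ECL and quantified by densitometry after normalization; IC50 fitted; means of at least two experiments.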

Histone deacetylase [8] = assay: Inhibition of HDAC-mediated histone H4 deacetylation in human NCI-H460 cells after 3 hrs by Western blot analysis; type: cell-based
Procedure, shortened: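 NCI-H460 cells were plated the day before and treated 3 h across a dose range. Cells were washed with DPBS containing 5 mM NaB and lysed in HNB buffer with 1% NP-40. Histones were acid-extracted from nuclei with 0.4 equiv/L H2SO4 and precipitated with acetone. Blots were probed for acetyl-H4 against total H4. Read-out was ECL and densitometry after normalization; IC50 fitted; means of at least two experiments.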

[9] = Efflux ratio of permeability from apical to basolateral side to basolateral to apical side of human Caco2 cells; type: ADME, cell-based; details: caco-2
Procedure, shortened: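 Caco-2 monolayers; the efflux ratio is flux in the apical-to-basolateral direction over flux in the basolateral-to-apical direction. Means of at least three experiments.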

[10] = Efflux ratio of permeability from apical to basolateral side to basolateral to apical side of human Caco2 cells in presence of digoxin; type: ADME, cell-based; details: caco-2
Procedure, shortened: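 Caco-2 AB/BA flux ratio measured with digoxin coincubated with test and reference compounds. Means of at least three experiments.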

[11] = Antitumor activity against human HCT116 cells xenografted in athymic nude mouse assessed as tumor volume inhibition at 60 mg/kg, po qd for 5 days a week for 3 weeks; type: functional; details: HCT-116
Procedure, shortened: (§3)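 Female athymic nude mice, 5–6 weeks old, were inoculated sc in the right flank with 5 × 10⁶ exponentially growing tumor cells per 100 μL. Oral dosing once daily began 3 days after tumor injection, in Solutol HS15 diluted 1/20 in water. Tumor volume inhibition was calculated as TVI% = 100 − [(mean TV treated/mean TV control) × 100].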

A2780 = assay: Antitumor activity against human A2780 cells xenografted in athymic nude mouse assessed as tumor volume inhibition at 60 mg/kg, po qd for 5 days a week for 3 weeks; type: functional; details: in the assay text read “for 2 weeks” for “for 3 weeks”; procedure, shortened: as §3
Mus musculus [12] = assay: Toxicity in human HCT116 cells xenografted athymic nude mouse assessed as body weight loss at 60 mg/kg, po qd for 5 days a week for 3 weeks; type: organism-based, HCT-116; design: dose 60 mg/kg, route oral; details: in vivo; procedure, shortened: as §2
Mus musculus [13] = assay: Toxicity in human A2780 cells xenografted athymic nude mouse assessed as body weight loss at 60 mg/kg, po qd for 5 days a week for 3 weeks; type: organism-based; design: dose 60 mg/kg, route oral; details: in vivo, in the assay text read “for 2 weeks” for “for 3 weeks”; procedure, shortened: as §2
[14] = Solubility of the compound in Solutol HS15

half-life at 5 µM [1] [min] | hepatocyte CLint at 5 µM [2] [µL/min/1e6 cells] | Stability [4] | Stability [5] | IC50 (Histone deacetylase [7]) [nM] | IC50 (Histone deacetylase [8]) [nM] | Ratio [9] | Ratio [10] | solubility [14] [µg/mL] | Compound | Activity (Mus musculus [3]) [%] | IC50 (NCI-H460) [nM] | IC50 [6] [nM] | inhibition in vivo at 60 mg/kg [11] [%] | inhibition in vivo at 60 mg/kg (A2780) [%] | Activity (Mus musculus [12]) [%] | Activity (Mus musculus [13]) [%]
47.5 | 14.7 | Stable | Stable |  |  |  |  |  | O=C(CCCCCCC(=O)Nc1ccccc1)NO [VORINOSTAT] | 4 |  |  |  |  |  | 
2.7 | 252 |  |  | 200 | 5 | 6.9 | 4.2 | > 10000 | CC(=O)SCCCCC[C@H](NC(=O)[C@H]1CCC(=O)N1)C(=O)Nc1ccccc1 |  | 70 | 75 | 62 | 89 | 1 | 7
